Experiments:
MDA-MB-231 cells [1] = assay: Crystal violet staining, cells remaining / viability dose-response; format: cell-based, human
Procedure, shortened: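 Cells were plated at 5,000/well in 5% charcoal-stripped DMEM for 48 h, then exposed to test compound or DMSO vehicle for 72 h at 37 °C, 5% CO2. They were fixed with glutaraldehyde for 20 min and stained for 20 min with 0.1% crystal violet in 90% methanol. After overnight drying, cells were lysed in 33% acetic acid and read at 620 nm. Signal was normalized to DMSO and plotted as dose-response.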

TU-BcX-4IC cells = assay: Crystal violet staining, cells remaining / viability dose-response; format: cell-based, human; details: 1 μM, 72 hours
MDA-MB-231 cells [2] = assay: qRT-PCR of epithelial and mesenchymal genes; format: cell-based, human; details: MDA-MB-231, 1 μM, 72 hours
Procedure, shortened: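 MDA-MB-231 cells in 5% charcoal-stripped DMEM were pre-exposed for 72 h to test compound (1 μM) or DMSO. RNA was then isolated and gene expression measured by quantitative real-time PCR.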

BT-549 cells = assay: qRT-PCR of epithelial and mesenchymal genes; format: cell-based, human; details: BT-549, 1 μM, 72 hours
Procedure, shortened: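 Cells were treated 72 h with test compound (1 μM) or DMSO. Total RNA was column-isolated and checked for quantity and quality by absorbance (260, 280 nm). Then 2 μg total RNA was reverse-transcribed and gene expression measured by qRT-PCR.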

TU-BcX-49S cells = assay: qRT-PCR of epithelial and mesenchymal genes; format: cell-based, human
TU-BcX-2K1 tumors = assay: qRT-PCR of ex vivo treated PDX tumor pieces; format: cell-based, human; details: TU-BcX-2K1 tumor pieces, 1 μM, 72 hours
TU-BcX-49S tumors = assay: qRT-PCR of ex vivo treated PDX tumor pieces; format: cell-based, human; details: TU-BcX-49S tumor pieces, 1 μM, 72 hours
TU-BcX-2O0 tumors = assay: qRT-PCR of ex vivo treated PDX tumor pieces; format: cell-based, human; details: TU-BcX-2O0 tumor pieces, 1 μM, 72 hours
[3] = system: PDX organoids (PDX-Os) created from TU-BcX-4IC; assay: Live/dead fluorescence stain of patient-derived organoids; format: cell-based; details: 1 μM, 72 hours, Calcein-AM/EthD-III
Procedure, shortened: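 Explants (2 × 2 mm) from passaged TU-BcX-4IC tumours were grown out for 7 days in 3D culture, giving mixed tumour and stromal cells. Organoids were moved to ultra-low-attachment spheroid wells and exposed to test compound or DMSO for 72 h. They were then stained with Calcein-AM (2 μM, live) and EthD-III (5 μM, dead) and imaged by confocal microscopy, 5 images per well.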

TU-BcX-4IC M2 spheres = assay: Mammosphere formation and area quantification; format: cell-based, human; details: 7 days treatment
Procedure, shortened: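 Cells were plated at 1,000/well in low-attachment plates in serum-free F12/DMEM with B-27 and left 24 h to form spheres. Spheres were then exposed to test compound or DMSO for one week, re-dosed every three days. Spheres were imaged at 40X or 100X, and length and width were measured to calculate area, which was compared with DMSO controls.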

MDA-MB-231 M2 spheres = assay: In vivo inoculation of pre-treated spheres, tumorigenesis and metastasis; design: species or system SCID/Beige mice; details: MDA-MB-231 M2 spheres pre-treated 1 μM 72 hours; all cell concentrations
Procedure, shortened: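 M2 spheres were treated 72 h at 1 μM or with DMSO under low attachment, dissociated with TrypLE, and counted by Trypan Blue so that only viable cells were injected. Cells (1,000–200,000) went bilaterally into the mammary fat pads of SCID/Beige mice (N=5). Tumors were caliper-measured biweekly, then resected; mice were killed 20 days later. Lungs and livers were formalin-fixed, paraffin-embedded and H&E-stained, and metastases were quantified.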

PDGFRB = PDGFRB (Homo sapiens, UniProt P09619); assay: Kinase inhibition assay; format: biochemical; details: 1 μM
BRSK2 = BRSK2 (Homo sapiens, UniProt Q8IWQ3); assay: Kinase inhibition assay; format: biochemical; details: 1 μM
Sequence of BRSK2 (Q8IWQ3 whole entry): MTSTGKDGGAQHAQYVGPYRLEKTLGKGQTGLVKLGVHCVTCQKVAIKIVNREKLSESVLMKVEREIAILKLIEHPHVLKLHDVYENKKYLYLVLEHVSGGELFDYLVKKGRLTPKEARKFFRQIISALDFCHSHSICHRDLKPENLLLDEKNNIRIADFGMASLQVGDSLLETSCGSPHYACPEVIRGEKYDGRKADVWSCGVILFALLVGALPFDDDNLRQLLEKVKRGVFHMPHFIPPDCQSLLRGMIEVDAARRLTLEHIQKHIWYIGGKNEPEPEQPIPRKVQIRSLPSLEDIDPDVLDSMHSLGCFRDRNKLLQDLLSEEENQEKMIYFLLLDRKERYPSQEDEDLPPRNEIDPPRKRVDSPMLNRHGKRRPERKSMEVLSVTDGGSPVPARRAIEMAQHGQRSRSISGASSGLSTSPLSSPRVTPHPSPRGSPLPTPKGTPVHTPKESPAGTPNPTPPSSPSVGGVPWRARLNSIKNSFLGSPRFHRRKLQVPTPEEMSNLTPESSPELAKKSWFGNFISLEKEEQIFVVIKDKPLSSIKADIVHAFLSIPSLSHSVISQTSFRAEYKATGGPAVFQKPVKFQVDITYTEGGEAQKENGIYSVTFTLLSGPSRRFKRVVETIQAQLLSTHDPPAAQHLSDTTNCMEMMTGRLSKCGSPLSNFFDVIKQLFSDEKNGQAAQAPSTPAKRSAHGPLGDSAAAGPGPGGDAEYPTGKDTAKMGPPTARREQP

Sequence of PDGFRB (P09619 33-1106): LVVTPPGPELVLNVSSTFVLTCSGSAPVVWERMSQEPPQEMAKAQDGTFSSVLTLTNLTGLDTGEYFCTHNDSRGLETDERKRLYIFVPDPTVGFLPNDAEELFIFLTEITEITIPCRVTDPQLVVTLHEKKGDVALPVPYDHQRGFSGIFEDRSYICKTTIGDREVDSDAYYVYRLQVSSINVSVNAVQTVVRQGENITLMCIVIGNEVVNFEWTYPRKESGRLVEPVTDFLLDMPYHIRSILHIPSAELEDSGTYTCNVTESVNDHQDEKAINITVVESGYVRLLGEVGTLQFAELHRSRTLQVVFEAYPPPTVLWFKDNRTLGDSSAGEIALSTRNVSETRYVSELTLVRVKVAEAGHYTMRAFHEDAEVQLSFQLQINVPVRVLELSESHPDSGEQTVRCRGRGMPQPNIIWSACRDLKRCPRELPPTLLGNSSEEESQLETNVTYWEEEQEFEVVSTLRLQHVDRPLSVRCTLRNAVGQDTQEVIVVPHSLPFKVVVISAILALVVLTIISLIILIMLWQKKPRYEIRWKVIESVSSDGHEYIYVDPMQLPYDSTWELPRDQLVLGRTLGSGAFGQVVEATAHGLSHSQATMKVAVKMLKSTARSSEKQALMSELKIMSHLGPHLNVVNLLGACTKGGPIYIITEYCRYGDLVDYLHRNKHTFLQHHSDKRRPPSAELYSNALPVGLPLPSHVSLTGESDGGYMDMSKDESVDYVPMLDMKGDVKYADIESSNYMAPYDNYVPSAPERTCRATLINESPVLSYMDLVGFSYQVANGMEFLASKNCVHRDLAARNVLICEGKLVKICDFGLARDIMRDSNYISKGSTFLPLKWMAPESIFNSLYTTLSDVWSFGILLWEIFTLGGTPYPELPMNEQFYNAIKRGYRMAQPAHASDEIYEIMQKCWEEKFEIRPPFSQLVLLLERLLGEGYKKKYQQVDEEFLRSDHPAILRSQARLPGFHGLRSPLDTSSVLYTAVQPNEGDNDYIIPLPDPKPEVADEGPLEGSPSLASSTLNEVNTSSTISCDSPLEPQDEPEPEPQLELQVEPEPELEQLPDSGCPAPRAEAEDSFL

For `C[C@@H](Oc1cc(-n2cnc3ccc(NC(=O)NC(C)(C)C)cc32)sc1C(N)=O)c1ccccc1Cl` [GSK346294A], the IC50 (MDA-MB-231 cells [1]; Homo sapiens, MDA-MB-231, 72 h, read-out: IC-50, number of cells remaining) was 50 µM, the “Number of cells remaining compared to DMSO controls” value (MDA-MB-231 cells [1]; MDA-MB-231, 1 μM, 72 hours) was “decreased the number of cells remaining” and the “Number of cells remaining compared to DMSO controls” value (TU-BcX-4IC cells) was “decreased the number of cells remaining”. The “MMP9 mRNA expression” value (MDA-MB-231 cells [2]) was “downregulated MMP9 expression, but not significantly”, the “cFOS mRNA expression” value (MDA-MB-231 cells [2]) was “suppressive effects in all three TNBC cell lines, although not significantly” and the “CDH1 mRNA expression” value (BT-549 cells) was “significantly reduced CDH1 mRNA expression”. For the same compound, the “MMP9 mRNA expression” value (BT-549 cells) was “Neither GSK346294A nor GSK448459A affected MMP9 expression”, the “SNAI1 mRNA expression” value (BT-549 cells) was “no significant effects on SNAI1 expression” and the “cFOS mRNA expression” value (BT-549 cells) was “suppressive effects in all three TNBC cell lines, although not significantly”. For the same compound, the “cFOS mRNA expression” value (TU-BcX-49S cells) was “Neither GSK346294A nor GSK448459A suppressed cFOS mRNA expression”, the “CDH1 mRNA expression” value (TU-BcX-49S cells; compared to DMSO controls) was “increased CDH1 expression” and the “CD24 mRNA expression” value (TU-BcX-2K1 tumors) was “increased CD24 expression”. The “CDH1 mRNA expression” value (TU-BcX-2K1 tumors) was “increased epithelial markers CDH1 mRNA expression”, the “CDH1 mRNA expression” value (TU-BcX-49S tumors) was “increased epithelial markers CDH1 mRNA expression” and the “MMP9 mRNA levels” value (TU-BcX-2O0 tumors) was “did not reduce MMP9 levels”. For the same compound, the “Reversal of mesenchymal phenotype on a transcript level” value (TU-BcX-2O0 tumors) was “did not reverse the mesenchymal phenotype”, the “Cytotoxicity to PDX organoids” value [3] was “not cytotoxic” and the “Mammosphere formation (sphere area)” value (TU-BcX-4IC M2 spheres) was “significantly suppressed mammosphere formation”. For the same compound, the “Area and number of lung and liver metastases” value (MDA-MB-231 M2 spheres) was “consistently suppressed both overall area and number of metastases in all cell concentrations, although not significantly”, the “Activity against PDGFRB” value (PDGFRB) was “moderate activity” and the “Activity against BRSK2” value (BRSK2) was “moderate activity”.

Reference: paper PMC8092417 (Anti-cancer drugs, 2020)
